Source: PubChem (several laboratories)
Hits are enriched below; roughly 4.2% of the tested compounds scored in any of these assays.
KCNQ1 pot – potentiators or activators of KCNQ1 channel, primary screen, cell-based, thallium flux, high-throughput. Potassium voltage-gated channel subfamily KQT member 1 (Homo sapiens), P51787. CHO-K1 KCNQ1, thallium flux FluxOR fluorescence; hits give high values. B-score at 10 µM. hit rate 0.35% among 310,000. AID 2648, 2010;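 active = fluorescence ratio B-score, a plate-corrected score, at least three library SD, with initial intensity B-score within 5 SD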
Target sequence (P51787 whole entry, looked up): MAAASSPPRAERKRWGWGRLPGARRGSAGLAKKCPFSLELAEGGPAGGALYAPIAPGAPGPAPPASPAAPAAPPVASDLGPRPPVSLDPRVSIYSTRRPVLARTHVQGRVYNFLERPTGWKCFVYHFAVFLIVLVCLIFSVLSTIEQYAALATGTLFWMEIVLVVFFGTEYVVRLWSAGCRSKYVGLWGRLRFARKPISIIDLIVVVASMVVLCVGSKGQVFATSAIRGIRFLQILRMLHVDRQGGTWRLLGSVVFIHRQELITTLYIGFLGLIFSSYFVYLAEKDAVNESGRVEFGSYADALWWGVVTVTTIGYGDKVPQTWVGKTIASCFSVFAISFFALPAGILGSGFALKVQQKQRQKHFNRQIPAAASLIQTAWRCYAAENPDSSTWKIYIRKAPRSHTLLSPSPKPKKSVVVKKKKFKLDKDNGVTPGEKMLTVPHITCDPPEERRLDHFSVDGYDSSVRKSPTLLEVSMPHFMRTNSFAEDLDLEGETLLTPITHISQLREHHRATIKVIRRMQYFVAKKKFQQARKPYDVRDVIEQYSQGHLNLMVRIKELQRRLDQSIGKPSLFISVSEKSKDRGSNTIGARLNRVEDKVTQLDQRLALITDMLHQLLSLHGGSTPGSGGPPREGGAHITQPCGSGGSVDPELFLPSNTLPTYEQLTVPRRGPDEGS
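Doses: Single concentration per compound, DMSO matched to controls | Test system: KCNQ1-transfected CHO-K1 cells | Timing: 90 min dye loading and 20 min compound exposure, both at room temperature | Measured by: Kinetic FluxOR thallium fluorescence, 10-s 1-Hz baseline, 110-s post-stimulus read | Medium: Assay buffer with matched DMSO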
Mot1-301 SUMO – yeast Mot1-301 growth rescue at high temperature, primary screen, SUMOylation pathway inhibitor project, S. cerevisiae, ATP luminescence, 38.5C; S. cerevisiae Mot1-301 growth rescue; percent above DMSO median, 100 means doubled; growth rescue, % at 18.8 µM; hit rate 1% among 320,000; AID 2716, 2010;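 active = every valid replicate shows activation above 250% relative to neutral control wells; inactive = the rest, any valid replicate at or below 250%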;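 also: OY570 slx delta 5 strain wells were the positive control but not used for scaling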
AI-2 QS modul – Vibrio harveyi AI-2 quorum sensing modulators, primary screen, JMH597 strain, luminescence/OD600 ratio; Vibrio harveyi JMH597 AI-2 luminescence/OD600 ratio, 9 h; hits give low values; strain lacks LuxN and CqsS sensors; 0 = neutral-control median; activity change, % at 7.5 µM; hit rate 0.4% among 300,000; in the data active = activity change below about -75%, passing the limit was not always enough; inconclusive = no clear call, values can overlap the other calls;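 also: luminescence divided by OD600 gain over 9 h not by final OD600 alone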
KCNQ1 block – inhibitors of human KCNQ1 channel, primary screen, cell-based, thallium flux, high-throughput; CHO-K1 KCNQ1, FluxOR thallium flux fluorescence; hits give high values; hit rate 1.3% among 310,000; AID 2642, 2010; Potassium voltage-gated channel subfamily KQT member 1 (Homo sapiens), P51787; B-score at 10 µM;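 active = compounds whose thallium flux B-score, printed positive for inhibition, exceeds three library SD while starting fluorescence stays within three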;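 also: channel opened by potassium depolarization with thallium stimulus after 20 min compound exposure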
hERG rescue – hERG rescue from dofetilide block, primary screen, cell-based, CHO-hERG, FluxOR thallium flux, dofetilide IC70. activation (rescue from dofetilide block), less the hit threshold, % at 10 µM. dofetilide IC70 present. AID 1511, 2009. hit rate 0.51% among 310,000. Voltage-gated inwardly rectifying potassium channel KCNH2 (Homo sapiens), Q12809;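 active = activation above the mean of controls blocked by dofetilide plus 5 SD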;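 also: thallium influx through hERG after potassium depolarization seen as dye fluorescence rise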
KCC2 mod – KCC2 cotransporter modulators, thallium flux, primary screen, cell-based, HEK293 KCC2, FluoZin-2 fluorescence, MLSMR | hit rate 2.2% among 190,000 | Solute carrier family 12 member 5 (Homo sapiens), Q9H2X9 | B-score of Tl+ flux slope (higher = more flux/activation; lower = inhibition) at 10 µM | KCC2 cells, thallium flux FluoZin-2 fluorescence;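 active = thallium flux slope and its plate-corrected score both differing from the plate sample mean at a set confidence after two filtering rounds, in either direction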;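 also: slope of fluorescence scaled to starting intensity during 10 to 20 s after thallium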
KCC2 sec1 – KCC2 modulators in sodium-free buffer, confirmation, cell-based, HEK293 KCC2, thallium flux, secondary assay | normalised thallium flux (F/F0 slope) at 10 µM | FluoZin2 fluorescence; hits give high values | shares compounds with KCC2 mod | hit rate 15% among 3,700;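 active = thallium flux slope above the same plate's solvent-only control mean plus 3 SD; inconclusive = the two replicate wells disagree; inactive = no significant difference from solvent-only control wells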
KCC2 bumet counter – thallium flux persisting under bumetanide in KCC2 cells, confirmation, counter-screen for KCC2 modulator project, cell-based, HEK293 KCC2, FluoZin2, secondary assay 3; shares compounds with KCC2 mod; HEK293-KCC2 + bumetanide/ouabain; hits give high values; normalized thallium flux at 10 µM; hit rate 49% among 3,700; AID 1714, 2009;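 active = thallium entry rate above the same plate's blocked-transporter control wells by more than 3 SD; inconclusive = the two repeat wells disagree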;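 also: raw slope of fluorescence over initial fluorescence between 10 and 20 s after thallium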
KCC2 secondary2 – KCC2 modulators without ouabain present, confirmation, cell-based, HEK293 KCC2, thallium flux, FluoZin2, secondary assay 2; AID 1715, 2009; shares compounds with KCC2 mod; hit rate 23% among 3,700; normalized thallium flux at 10 µM; thallium flux FluoZin2 fluorescence; actives lie on both sides; F/F0 rise rate, 10–20 s post-thallium;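 active = thallium flux slope more than 3 SD above or below the plate's solvent-only control mean, mostly below; inconclusive = the two repeat wells disagreed; inactive = no significant shift from solvent-only controls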;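 also: raw slope with 0.1% DMSO as baseline and bumetanide as block control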
HEK293 Tl flux – thallium flux modulation in parental HEK cells, confirmation, counter-screen for KCC2 modulator project, cell-based, counterscreen 1. shares compounds with KCC2 mod. HEK293 parental cells, thallium flux FluoZin2, ouabain; baseline-ratio fluorescence slope, 10–20 s after thallium. thallium flux rate (normalised fluorescence) at 10 µM. hit rate 46% among 3,700. AID 1716, 2009;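 active = thallium flux rate significantly above the same plate's solvent-only control wells, beyond their mean plus 3 SD; inconclusive = the two replicate wells gave conflicting results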
KCC2 retest ouab – KCC2 inhibitors and activators, ouabain retest, confirmation, HEK-KCC2 cells | hit rate 48% among 3,700 | HEK293-KCC2, thallium flux FluoZin2 fluorescence; bidirectional: low = inhibitor, high = activator | raw Tl+ flux slope (below DMSO = inhibition, above = activation) at 10 µM | shares compounds with KCC2 mod | AID 1717, 2009;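 active = thallium flux slope beyond 3 SD from same-plate DMSO control mean in most replicates, usually higher, sometimes lower; inconclusive = repeat tests gave conflicting results; inactive = no significant difference from controls in most replicates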;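 also: slope of initial-normalized fluorescence between seconds 10 and 20 after thallium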
HEK293 Tl flux2 – native HEK Tl+ uptake effects, second counter-screen – HEK cells, counterscreen 2, counter-screen for KCC2 modulator project, confirmation | hit rate 33% among 3,700 | AID 1718, 2009 | HEK293 parental, thallium flux FluoZin-2 fluorescence slope | thallium flux slope at 10 µM | shares compounds with KCC2 mod;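 active = thallium flux slope above the same plate's solvent-control mean plus 3 SD in both duplicate wells; inconclusive = duplicate wells that disagreed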;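 also: run without ouabain in cells lacking the KCC2 cotransporter; slope of fluorescence scaled to its starting value between 10 and 20 s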
Active calls of the source: *; i = inactive; ? = inconclusive; / = not tested or not shown.

SMILES | KCNQ1 pot | Mot1-301 SUMO | AI-2 QS modul | KCNQ1 block | hERG rescue | KCC2 mod | KCC2 sec1 | KCC2 bumet counter | KCC2 secondary2 | HEK293 Tl flux | KCC2 retest ouab | HEK293 Tl flux2
Cc1ccc(CSc2[nH]c(=O)ncc2C)cc1 | i | 228 | 15 | i | -7 | / | / | / | / | / | / | /
Cc1cccc(-c2n[nH]c(=S)n2/N=C/C=C/c2ccco2)c1 | i | -7 | 23 | i | -6 | 20* | 0.0057 | 0.022* | 0.029 | 0.018* | 0.028* | 0.016*
Cc1cc2nc(-c3ccc(SCc4ccc(C(=O)O)cc4)nc3)[nH]c2cc1C | i | -6 | 25 | i | -9 | -4* | 0.0072 | 0.0037 | 0.026 | ? | 0.014* | 0.0091
CC(=O)NCCC(=O)N1CCCC(CNC(=O)c2ccc(-c3ccccc3)cc2)C1 (configuration not stated) | i | 10 | 22 | i | -10 | -4.5* | 0.0078 | 0.0053 | ? | 0.006 | 0.013* | 0.0091
CN(C)CCNC(=O)c1ccc(Cl)s1 | i | -20 | 41 | i | -8 | 7.3* | 0.0099 | 0.0067 | 0.032 | 0.0074 | 0.05 | ?
O=c1nc(Nc2cccc(Cl)c2)oc2cc(Cl)oc(=O)c12 | i | -22 | 4 | i | -8 | -4.5* | 0.0062 | 0.0048 | 0.029 | 0.0065 | ? | 0.01
Cc1ccc(Cn2nnc3c(=O)n(CC(=O)NCc4ccc5c(c4)OCO5)cnc32)cc1 | i | -13 | 30 | i | -1 | -1.8 | / | / | / | / | / | /
Cc1cc(-c2nc3cccnc3s2)ccc1NS(=O)(=O)c1ccc2c(c1)OCCO2 | i | -12 | 2 | i | -10 | -3.9* | 0.009 | 0.0056 | 0.034 | 0.0077 | 0.02 | 0.011
Cc1c(C(=O)O)sc(=S)n1CCOc1ccccc1 | i | 1 | 17 | i | -2 | / | 0.0072 | 0.005 | 0.024* | 0.0066 | 0.015* | 0.01
Cc1[nH]n(-c2ccccc2)c(=O)c1/C=N/N1C(=O)c2cccc3cccc(c23)C1=O | i | -17 | 65 | i | -7 | 24* | ? | 0.02* | 0.045* | 0.017* | 0.032* | 0.017*
O=C(Cc1ccc(-n2cccc2)cc1)NC1CCCCCC1 | i | 32 | 35 | i | -13 | -4.2* | 0.0065 | 0.0044 | ? | 0.0072 | 0.016 | 0.01
COc1ccc(-n2nc(C(=O)NCC(=O)NCc3cccc(F)c3)c3ccccc3c2=O)cc1Cl | i | -8 | 12 | i | -8 | / | / | / | / | / | / | /
O=C(Nc1ccc(Oc2ccccc2)cc1)C1CCN(c2ncccn2)CC1 | i | -9 | -3 | i | -16 | -0.61 | / | / | / | / | / | /
Cc1cc(-c2n[nH]c(=S)n2/N=C/C(Cl)=C/c2ccccc2)n[nH]1 | i | / | 61 | i | -6 | 4.9* | 0.0093 | 0.013* | 0.037 | ? | 0.02 | 0.011
O=c1oc2ccccc2c(Nc2ccc3ccccc3c2)c1[N+](=O)[O-] | i | 319 | 17 | i | -12 | -3.8* | 0.0091 | 0.0072 | 0.031 | 0.0042 | 0.015* | 0.011
CC1CCCC(C)N1S(=O)(=O)c1ccc(NC(=O)CCn2cnc3ccccc3c2=O)cc1 (configuration not stated) | i | -8 | 11 | i | -6 | 0.83 | / | / | / | / | / | /
c1ccc(-c2nc(Sc3ncnc4c3cnn4-c3ccccc3)n[nH]2)cc1 | i | i | 28 | i | -8 | -6.7* | 0.007 | 0.0049 | 0.023* | 0.0069 | ? | 0.011
O=C(NCC1CCCO1)c1sc(=S)n2c1[nH]c(=O)c1ccc(C(=O)N3CCCCC3)cc12 (configuration not stated) | i | -9 | 27 | i | -21 | -1.1 | / | / | / | / | / | /
S=C(NCCc1ccccc1)NN=C1CCCCCC1 | i | 21 | -16 | i | -3 | 9.4* | 0.0076 | 0.016* | 0.035 | ? | ? | 0.012
CCN(CC)CCCOc1ccc(C)cc1Br | i | 5 | 9 | i | -2 | / | 0.0069 | 0.0049 | 0.027 | ? | 0.018 | 0.011
COc1ccc(OCC(=O)NC(=S)NNC(=O)COc2ccc(Br)cc2Cl)cc1 | i | -14 | 46 | i | -7 | 13* | 0.011 | 0.026* | 0.033 | 0.019* | 0.026 | 0.013*
CCOC(=O)C1(Cc2ccc(Cl)cc2)CCN(C(=O)c2sc(C)nc2C)CC1 | i | 3 | 14 | i | -10 | -0.93 | / | / | / | / | / | /
COc1ccc(OC)c(S(=O)(=O)NC(N)=NCCc2ccccc2OC)c1 | i | -3 | 16 | i | -5 | -0.15 | / | / | / | / | / | /
c1ccc2c(CCNc3ncnc4nc[nH]c34)cccc2c1 | i | / | 18 | i | -15 | -3.2* | 0.0085 | 0.0041 | 0.035 | 0.0076 | 0.017* | 0.011
